Experimental data published in ChEMBL document CHEMBL1134569, “Synthesis and in vitro and in vivo antimalarial activity of new 4-anilinoquinolines” (J Med Chem, 2001).
pIC50: −log10 of the molar value. Where “and” joins values, the source holds several entries; their conditions need not be identical. Equal entries are not always repeated.

Legend:
[1] = Cytotoxicity upon MPMs (mouse peritoneal macrophages) at 32 uM
Outline: (§1)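 Mouse peritoneal macrophages harvested 48 h after potato-starch stimulation and seeded at 30000 cells/well. After 24 h, washed and exposed to 2-fold drug dilutions in RPMI + 5% FCS (final DMSO below 0.5%) at 37 °C, 5% CO₂, for 7 days. Toxicity scored microscopically as toxic or not versus untreated controls.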

[2] = Cytotoxicity upon MPMs (mouse peritoneal macrophages) at 2 uM; outline: as §1
[3] = Cytotoxicity upon MRC-5 cells (diploid embryonic lung cell line) at 1 uM; assay type: cell-based, MRC5; conditions: human
Outline: (§2)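 MRC-5 human diploid embryonic lung cells seeded at 5000/well, washed after 24 h, then given 2-fold drug dilutions in RPMI + 5% FCS (final DMSO below 0.5%). Incubated at 37 °C, 5% CO₂, for 7 days. MTT read-out at 540 nm, scored as percent absorbance reduction versus untreated controls.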

[4] = Cytotoxicity upon MRC-5 cells (diploid embryonic lung cell line) at 32 uM; assay type: cell-based, MRC5; conditions: human; outline: as §2
[5] = Cytotoxicity upon MPMs (mouse peritoneal macrophages) at 8 uM; outline: as §1
[6] = Cytotoxicity upon MRC-5 cells (diploid embryonic lung cell line) at 8 uM; assay type: cell-based, MRC5; conditions: human; outline: as §2
[7] = tested on: Plasmodium falciparum; assay: Inhibitory activity against chloroquine-resistant Plasmodium falciparum FcB1R; assay type: functional, organism-based
[8] = Cytotoxicity upon MPMs (mouse peritoneal macrophages) at 3.1 uM conc.;NT=No Toxicity; outline: as §1
[9] = Cytotoxicity upon MRC-5 cells (diploid embryonic lung cell line) at 12.5 uM; assay type: cell-based, MRC5; conditions: human; outline: as §2
[10] = Cytotoxicity upon MRC-5 cells (diploid embryonic lung cell line) at 3.1 uM; assay type: cell-based, MRC5; conditions: human; outline: as §2
[11] = Cytotoxicity upon MPMs (mouse peritoneal macrophages) at 12.5 uM conc.;NT=No Toxicity; outline: as §1
[12] = Cytotoxicity upon MPMs (mouse peritoneal macrophages) at 6.3 uM; outline: as §1
[13] = Cytotoxicity upon MRC-5 cells (diploid embryonic lung cell line) at 6.3 uM; assay type: cell-based, MRC5; conditions: human; outline: as §2

| SMILES | Cytotoxicity [1] | NT [2] | cytotoxicity at 1 µM [3] [%] | cytotoxicity at 32 µM [4] [%] | Cytotoxicity [5] | cytotoxicity at 8 µM [6] [%] | pIC50 ([7]; Plasmodium falciparum) | NT [8] | cytotoxicity at 12.5 µM [9] [%] | cytotoxicity at 3.1 µM [10] [%] | NT [11] | NT [12] | cytotoxicity at 6.3 µM [13] [%] | pIC50 [7] |
| --- | --- | --- | --- | --- | --- | --- | --- | --- | --- | --- | --- | --- | --- | --- |
| O=C(CN1CCCCC1)Nc1cc(CN2CCN(Cc3ccc([N+](=O)[O-])cc3)CC2)cc(Nc2ccnc3cc(Cl)ccc23)c1 | Cytotoxicity upon MPMs at 32 uM | Cytotoxicity upon MPMs at 2 uM | 0 | 100 | Cytotoxicity upon MPMs at 32 uM | 99 | 7.88 | – | – | – | – | – | – | – |
| O=CNc1cc(CO)cc(Nc2ccnc3cc(Cl)ccc23)c1 | – | – | – | – | – | – | 6.44 | Cytotoxicity upon MPMs at 6.3 uM | 0 | 0 | Cytotoxicity upon MPMs at 6.3 uM | Cytotoxicity upon MPMs at 6.3 uM | 0 | – |
| O=C(CN1CCCCC1)Nc1cc(CN2CCN(Cc3ccc(Cl)cc3)CC2)cc(Nc2ccnc3cc(Cl)ccc23)c1 | Cytotoxicity upon MPMs at 32 uM | Cytotoxicity upon MPMs at 2 uM | 0 | 100 | Cytotoxicity upon MPMs at 32 uM | 100 | 7.94 | – | – | – | – | – | – | – |
| CN1CCN(CC(=O)Nc2cc(CO)cc(Nc3ccnc4cc(Cl)ccc34)c2)CC1 | – | – | – | – | – | – | 6.46 | Cytotoxicity upon MPMs at 6.3 uM | 0 | 0 | Cytotoxicity upon MPMs at 6.3 uM | Cytotoxicity upon MPMs at 6.3 uM | 0 | – |
| O=C(CN1CCCCC1)Nc1cc(CN2CCN(C(c3ccccc3)c3ccccc3)CC2)cc(Nc2ccnc3cc(Cl)ccc23)c1 | Cytotoxicity upon MPMs at 32 uM | Cytotoxicity upon MPMs at 2 uM | 87 | 98 | Cytotoxicity upon MPMs at 32 uM | 97 | 7.90 | – | – | – | – | – | – | – |
| O=C(CN1CCCCC1)Nc1cc(CN2CCN(Cc3ccccc3)CC2)cc(Nc2ccnc3cc(Cl)ccc23)c1 | Cytotoxicity upon MPMs at 32 uM | Cytotoxicity upon MPMs at 2 uM | 0 | 100 | Cytotoxicity upon MPMs at 32 uM | 100 | 7.89 | – | – | – | – | – | – | – |
| O=C(CN1CCCCC1)Nc1cc(CN2CCN(CCO)CC2)cc(Nc2ccnc3cc(Cl)ccc23)c1 | Cytotoxicity upon MPMs at 32 uM | Cytotoxicity upon MPMs at 2 uM | 0 | 100 | Cytotoxicity upon MPMs at 32 uM | 100 | 7.94 | – | – | – | – | – | – | – |
| O=C(CN1CCCCC1)Nc1cc(CN2CCCC2)cc(Nc2ccnc3cc(Cl)ccc23)c1 | Cytotoxicity upon MPMs at 32 uM | Cytotoxicity upon MPMs at 2 uM | 0 | 100 | Cytotoxicity upon MPMs at 32 uM | 100 | 8.16 | – | – | – | – | – | – | – |
| O=C(CN1CCCCC1)Nc1cc(CN2CCN(Cc3ccc4c(c3)OCO4)CC2)cc(Nc2ccnc3cc(Cl)ccc23)c1 | Cytotoxicity upon MPMs at 32 uM | Cytotoxicity upon MPMs at 2 uM | 86 | 100 | Cytotoxicity upon MPMs at 32 uM | 99 | 8.16 | – | – | – | – | – | – | – |
| CC(C)(C)NCc1cc(NC(=O)CN2CCCCC2)cc(Nc2ccnc3cc(Cl)ccc23)c1 | Cytotoxicity upon MPMs at 32 uM | Cytotoxicity upon MPMs at 2 uM | 0 | 100 | Cytotoxicity upon MPMs at 32 uM | 100 | 8.43 | – | – | – | – | – | – | – |
| O=C(CN1CCOCC1)Nc1cc(CO)cc(Nc2ccnc3cc(Cl)ccc23)c1 | – | – | – | – | – | – | < 6.00 | Cytotoxicity upon MPMs at 6.3 uM | 0 | 0 | Cytotoxicity upon MPMs at 6.3 uM | Cytotoxicity upon MPMs at 6.3 uM | 0 | – |
| O=C(CNCc1ccc(Cl)cc1)Nc1cc(CO)cc(Nc2ccnc3cc(Cl)ccc23)c1 | – | – | – | – | – | – | 6.07 | – | 0 | 0 | – | – | 0 | – |
| CC1CCN(CCCCCCCC(=O)Nc2cc(CO)cc(Nc3ccnc4cc(Cl)ccc34)c2)CC1 | – | – | – | – | – | – | 6.51 | Cytotoxicity upon MPMs at 6.3 uM | 0 | 0 | Cytotoxicity upon MPMs at 6.3 uM | Cytotoxicity upon MPMs at 6.3 uM | 0 | – |
| O=C(CN1CCc2ccccc2C1)Nc1cc(CO)cc(Nc2ccnc3cc(Cl)ccc23)c1 | – | – | – | – | – | – | 5.84 | – | 0 | 0 | – | – | 0 | – |
| CN1CCN(Cc2cc(NC(=O)CN3CCCCC3)cc(Nc3ccnc4cc(Cl)ccc34)c2)CC1 | Cytotoxicity upon MPMs at 32 uM | Cytotoxicity upon MPMs at 2 uM | 0 | 83 | Cytotoxicity upon MPMs at 32 uM | 80 | 8.12 | – | – | – | – | – | – | – |
| O=C(CN1CCCCC1)Nc1cc(CN2CCC(O)CC2)cc(Nc2ccnc3cc(Cl)ccc23)c1 | Cytotoxicity upon MPMs at 32 uM | Cytotoxicity upon MPMs at 2 uM | 0 | 100 | Cytotoxicity upon MPMs at 32 uM | 100 | 8.19 | – | – | – | – | – | – | – |
| COc1ccc(CN2CCN(Cc3cc(NC(=O)CN4CCCCC4)cc(Nc4ccnc5cc(Cl)ccc45)c3)CC2)cc1 | Cytotoxicity upon MPMs at 32 uM | Cytotoxicity upon MPMs at 2 uM | 50 | 100 | Cytotoxicity upon MPMs at 32 uM | 100 | 7.96 | – | – | – | – | – | – | – |
| O=C(CN1CCC(O)CC1)Nc1cc(CO)cc(Nc2ccnc3cc(Cl)ccc23)c1 | – | – | – | – | – | – | 5.98 | – | 0 | 0 | – | – | 0 | – |
| O=C(CN1CCCCC1)Nc1cc(CNCc2ccc(C(F)(F)F)cc2)cc(Nc2ccnc3cc(Cl)ccc23)c1 | Cytotoxicity upon MPMs at 32 uM | Cytotoxicity upon MPMs at 2 uM | 0 | 100 | Cytotoxicity upon MPMs at 32 uM | 100 | 8.26 | – | – | – | – | – | – | – |
| Nc1ccn(CC(=O)Nc2cc(CO)cc(Nc3ccnc4cc(Cl)ccc34)c2)n1 | – | – | – | – | – | – | 6.09 | Cytotoxicity upon MPMs at 6.3 uM | 0 | 0 | Cytotoxicity upon MPMs at 6.3 uM | Cytotoxicity upon MPMs at 6.3 uM | 0 | – |
| O=C(CN1CCCCC1)Nc1cc(CNC(c2ccccc2)c2ccccc2)cc(Nc2ccnc3cc(Cl)ccc23)c1 | Cytotoxicity upon MPMs at 32 uM | Cytotoxicity upon MPMs at 2 uM | 0 | 100 | Cytotoxicity upon MPMs at 32 uM | 100 | 8.04 | – | – | – | – | – | – | – |
| O=C(CN1CCCCC1)Nc1cc(CNCCN2CCCC2)cc(Nc2ccnc3cc(Cl)ccc23)c1 | Cytotoxicity upon MPMs at 32 uM | Cytotoxicity upon MPMs at 2 uM | – | 100 | – | 100 | 7.99 | – | – | – | – | – | – | 8.18 and 8.10 |
| O=C(CN1CCCCC1)Nc1cc(CNc2ccccc2)cc(Nc2ccnc3cc(Cl)ccc23)c1 | Cytotoxicity upon MPMs at 32 uM | Cytotoxicity upon MPMs at 2 uM | 0 | 100 | Cytotoxicity upon MPMs at 32 uM | 100 | 7.67 | – | – | – | – | – | – | – |
| CN(C)CCN(C)Cc1cc(NC(=O)CN2CCCCC2)cc(Nc2ccnc3cc(Cl)ccc23)c1 | Cytotoxicity upon MPMs at 32 uM | Cytotoxicity upon MPMs at 2 uM | 43 | 100 | Cytotoxicity upon MPMs at 32 uM | 100 | 8.30 | – | – | – | – | – | – | – |
| O=C(CN1CCCCC1)Nc1cc(CN2CCN(c3ccccc3)CC2)cc(Nc2ccnc3cc(Cl)ccc23)c1 | Cytotoxicity upon MPMs at 32 uM | Cytotoxicity upon MPMs at 2 uM | 0 | 100 | Cytotoxicity upon MPMs at 32 uM | 100 | 8.26 | – | – | – | – | – | – | – |
| CC(C)(C)NCC(=O)Nc1cc(CO)cc(Nc2ccnc3cc(Cl)ccc23)c1 | – | – | – | – | – | – | 7.29 | Cytotoxicity upon MPMs at 6.3 uM | 0 | 0 | Cytotoxicity upon MPMs at 6.3 uM | Cytotoxicity upon MPMs at 6.3 uM | 0 | – |
| O=C(CN1CCCCC1)Nc1cc(CNCc2ccccc2)cc(Nc2ccnc3cc(Cl)ccc23)c1 | Cytotoxicity upon MPMs at 32 uM | Cytotoxicity upon MPMs at 2 uM | 96 | 100 | Cytotoxicity upon MPMs at 32 uM | 100 | 8.07 | – | – | – | – | – | – | – |
